From article PMC3966491 (Chemical biology & drug design, 2013)

How the values were obtained:
AKT1 (PKB alpha) = AKT1 (PKB alpha) (Homo sapiens, UniProt P31749); experiment: AKT1 in vitro kinase assay; assay type: biochemical
Summary of the method: (§1)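 Z′-LYTE assay. Enzyme per 10 μL reaction: AKT1 0.34–7.65 ng, AKT2 1–40 ng, or AKT3 0.56–8.3 ng. Reaction contained 2 μM Ser/Thr 06 peptide, ATP at Km, 50 mM HEPES pH 7.5, 0.01% BRIJ-35, 10 mM MgCl2 and 1 mM EGTA. After 1 h, Development Reagent A (1:2048) protease cleaved non-phosphorylated peptide. Read-out was the coumarin 445 nm/fluorescein 520 nm emission ratio; curves were fitted.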

[1] = in vitro microsomal stability; assay type: in vitro ADME
CHUK (IKK alpha) = molecular target: T1, CHUK (IKK alpha) (Homo sapiens, UniProt O15111); experiment: IKKα; assay type: biochemical; conditions: for IKKα in vitro kinase inhibition (in words): stated for IKKs
T1 sequence (O15111 1-745): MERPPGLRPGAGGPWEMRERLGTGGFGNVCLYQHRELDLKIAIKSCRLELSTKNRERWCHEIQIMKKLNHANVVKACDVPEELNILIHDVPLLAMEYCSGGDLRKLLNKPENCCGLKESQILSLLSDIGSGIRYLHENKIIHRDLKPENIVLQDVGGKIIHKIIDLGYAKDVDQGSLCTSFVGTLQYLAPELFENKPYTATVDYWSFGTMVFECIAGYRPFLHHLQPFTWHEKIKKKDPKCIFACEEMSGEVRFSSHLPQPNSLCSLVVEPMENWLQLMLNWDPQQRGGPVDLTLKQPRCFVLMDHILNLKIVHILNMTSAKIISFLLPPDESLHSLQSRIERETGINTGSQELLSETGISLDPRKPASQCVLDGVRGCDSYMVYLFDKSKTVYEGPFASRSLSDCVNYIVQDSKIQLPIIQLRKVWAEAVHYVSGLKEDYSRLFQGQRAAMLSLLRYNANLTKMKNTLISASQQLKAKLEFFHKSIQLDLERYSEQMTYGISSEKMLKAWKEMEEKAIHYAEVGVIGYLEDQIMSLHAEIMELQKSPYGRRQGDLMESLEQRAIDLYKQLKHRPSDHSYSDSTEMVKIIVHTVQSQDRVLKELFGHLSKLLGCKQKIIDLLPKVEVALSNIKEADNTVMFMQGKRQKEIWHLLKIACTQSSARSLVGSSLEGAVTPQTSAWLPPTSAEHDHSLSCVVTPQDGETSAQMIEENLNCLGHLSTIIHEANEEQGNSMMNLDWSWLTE
Summary of the method: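 ADAPTA ADP-detection format. Detection mix added EDTA (stop), europium-labelled anti-ADP antibody and Alexa Fluor 647 ADP tracer; ADP formation was taken from the emission ratio. Where noted, IC50 was predicted from % inhibition at 1 μM test compound, mean of two experiments.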

IKBKB (IKK beta) = molecular target: T2, IKBKB (IKK beta) (Homo sapiens, UniProt O14920); experiment: IKKβ; assay type: biochemical; conditions: for IKKβ in vitro kinase inhibition (in words): stated for IKKs
T2 sequence (O14920 1-756): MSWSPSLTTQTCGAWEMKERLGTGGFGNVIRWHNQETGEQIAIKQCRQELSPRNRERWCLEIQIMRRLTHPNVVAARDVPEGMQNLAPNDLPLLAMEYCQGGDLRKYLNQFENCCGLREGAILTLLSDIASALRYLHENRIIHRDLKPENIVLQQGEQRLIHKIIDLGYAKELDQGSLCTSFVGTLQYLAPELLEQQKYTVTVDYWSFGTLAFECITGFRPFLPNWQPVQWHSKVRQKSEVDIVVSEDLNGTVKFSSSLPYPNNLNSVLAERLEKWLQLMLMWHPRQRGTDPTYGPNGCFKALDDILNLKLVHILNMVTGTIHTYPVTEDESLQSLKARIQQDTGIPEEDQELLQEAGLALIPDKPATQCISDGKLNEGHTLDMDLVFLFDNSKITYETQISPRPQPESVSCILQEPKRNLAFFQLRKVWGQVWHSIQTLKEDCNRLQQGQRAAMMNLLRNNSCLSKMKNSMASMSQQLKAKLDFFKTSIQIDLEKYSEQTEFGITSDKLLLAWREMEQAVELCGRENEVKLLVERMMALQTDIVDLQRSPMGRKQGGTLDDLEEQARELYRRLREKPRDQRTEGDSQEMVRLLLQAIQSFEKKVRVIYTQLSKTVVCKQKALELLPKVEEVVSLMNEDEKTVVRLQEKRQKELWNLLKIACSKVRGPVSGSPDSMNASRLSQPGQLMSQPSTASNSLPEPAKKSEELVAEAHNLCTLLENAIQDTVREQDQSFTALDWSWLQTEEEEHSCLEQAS
Summary of the method: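 Z′-LYTE format. Development used Reagent B (1:64) protease; read-out was the coumarin 445 nm/fluorescein 520 nm emission ratio. Where noted, IC50 was predicted from % inhibition at 10 μM test compound, mean of two experiments.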

[2] = in vitro plasma stability; assay type: in vitro ADME
AKT2 (PKB beta) = AKT2 (PKB beta) (Homo sapiens, UniProt P31751); experiment: AKT2 in vitro kinase assay; assay type: biochemical
Summary of the method: as §1

AKT3 (PKB gamma) = AKT3 (PKB gamma) (Homo sapiens, UniProt Q9Y243); experiment: AKT3 in vitro kinase assay; assay type: biochemical
Summary of the method: as §1

Chain of AKT3 (PKB gamma) (Q9Y243 whole entry): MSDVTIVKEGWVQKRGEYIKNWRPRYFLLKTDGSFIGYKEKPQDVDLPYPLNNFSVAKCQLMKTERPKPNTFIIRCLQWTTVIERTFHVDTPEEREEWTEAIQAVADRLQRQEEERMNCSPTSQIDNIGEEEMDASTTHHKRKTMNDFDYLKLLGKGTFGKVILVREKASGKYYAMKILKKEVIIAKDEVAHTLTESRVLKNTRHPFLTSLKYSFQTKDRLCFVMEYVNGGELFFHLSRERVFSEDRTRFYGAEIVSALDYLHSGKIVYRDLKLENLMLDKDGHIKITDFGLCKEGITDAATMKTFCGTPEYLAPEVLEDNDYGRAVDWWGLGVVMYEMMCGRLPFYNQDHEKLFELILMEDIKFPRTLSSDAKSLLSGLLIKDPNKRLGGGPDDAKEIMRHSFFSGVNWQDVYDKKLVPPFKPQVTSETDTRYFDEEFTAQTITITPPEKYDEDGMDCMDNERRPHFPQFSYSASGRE
Chain of AKT1 (PKB alpha) (P31749 whole entry): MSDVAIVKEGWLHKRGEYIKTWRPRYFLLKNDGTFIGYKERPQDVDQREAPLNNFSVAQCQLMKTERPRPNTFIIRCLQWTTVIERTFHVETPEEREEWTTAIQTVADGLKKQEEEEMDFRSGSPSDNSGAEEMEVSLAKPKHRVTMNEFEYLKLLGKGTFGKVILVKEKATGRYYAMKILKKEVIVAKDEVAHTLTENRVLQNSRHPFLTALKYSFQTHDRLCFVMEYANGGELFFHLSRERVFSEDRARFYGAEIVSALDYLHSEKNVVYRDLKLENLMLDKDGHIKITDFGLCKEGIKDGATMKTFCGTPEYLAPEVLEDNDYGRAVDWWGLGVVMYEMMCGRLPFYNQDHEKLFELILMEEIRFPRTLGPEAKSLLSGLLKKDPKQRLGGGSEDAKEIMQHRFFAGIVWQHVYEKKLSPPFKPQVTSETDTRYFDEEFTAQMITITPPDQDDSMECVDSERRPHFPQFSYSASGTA
Chain of AKT2 (PKB beta) (P31751 whole entry): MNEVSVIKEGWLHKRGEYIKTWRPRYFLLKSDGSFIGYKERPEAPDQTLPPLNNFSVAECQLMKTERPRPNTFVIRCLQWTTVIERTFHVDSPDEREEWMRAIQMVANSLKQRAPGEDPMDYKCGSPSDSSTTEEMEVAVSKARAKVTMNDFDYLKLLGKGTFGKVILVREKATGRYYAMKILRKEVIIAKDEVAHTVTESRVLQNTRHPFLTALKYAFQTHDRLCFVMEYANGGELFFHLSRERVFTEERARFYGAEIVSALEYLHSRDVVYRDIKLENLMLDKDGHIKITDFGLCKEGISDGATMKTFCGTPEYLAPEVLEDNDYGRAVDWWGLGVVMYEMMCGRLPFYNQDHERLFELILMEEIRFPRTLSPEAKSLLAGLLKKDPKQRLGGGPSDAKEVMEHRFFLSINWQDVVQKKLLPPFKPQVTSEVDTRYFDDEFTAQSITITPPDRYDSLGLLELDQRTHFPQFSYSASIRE

| IC50 (AKT1 (PKB alpha)) [µM] | IC50 (CHUK (IKK alpha)) [µM] | IC50 (IKBKB (IKK beta)) [µM] | Structure (SMILES) | other results |
| --- | --- | --- | --- | --- |
| 6.22 | 3.85 | 2.3 | O=C(/C=C/c1nc2ccccc2[nH]1)c1c(O)nc2ccc(Cl)cc2c1-c1ccccc1 [compound 1, (E)-3-(3-(1H-benzo[d]imidazol-2-yl)acryloyl)-6-chloro-4-phenylquinolin-2(1H)-one] | microsomal stability [1]: favorable; plasma stability [2]: favorable; IC50 (AKT2 (PKB beta)): 4.24 µM; IC50 (AKT3 (PKB gamma)): 10.9 µM |
| > 100 | – | – | Cn1c(/C=C/C(=O)c2c(-c3ccccc3)c3cc(Cl)ccc3[nH]c2=O)nc2ccccc21 [compound 39, (E)-6-chloro-3-(3-(1-methyl-1H-benzo[d]imidazol-2-yl)acryloyl)-4-phenylquinolin-2(1H)-one] | AKT1 in vitro inhibition (in words) (AKT1 (PKB alpha)): inactive |
| 43.3 | 8.03 | 9.6 | Cc1ccc2[nH]c(/C=C/C(=O)c3c(-c4ccccc4)c4cc(Cl)ccc4[nH]c3=O)nc2c1 [compound 40, (E)-6-chloro-3-(3-(5-methyl-1H-benzo[d]imidazol-2-yl)acryloyl)-4-phenylquinolin-2(1H)-one] | IC50 (AKT2 (PKB beta)): 5 µM; IC50 (AKT3 (PKB gamma)): 8.4 µM |
| 14 | – | – | O=C(/C=C/c1nc2cc(Br)ccc2[nH]1)c1c(-c2ccccc2)c2cc(Cl)ccc2[nH]c1=O [compound 41, (E)-3-(3-(5-bromo-1H-benzo[d]imidazol-2-yl)acryloyl)-6-chloro-4-phenylquinolin-2(1H)-one] | – |
| 5.2 | – | – | O=C(/C=C/c1nc2ccccc2[nH]1)c1c(-c2ccccc2)c2ccccc2[nH]c1=O [compound 43, (E)-3-(3-(1H-benzo[d]imidazol-2-yl)acryloyl)-4-phenylquinolin-2(1H)-one] | – |
| 4.48 | 6.02 | 5.6 | O=C(/C=C/c1nc2ccccc2[nH]1)c1c(-c2ccccc2)c2cc(Br)ccc2[nH]c1=O [compound 44, (E)-3-(3-(1H-benzo[d]imidazol-2-yl)acryloyl)-6-bromo-4-phenylquinolin-2(1H)-one] | IC50 (AKT2 (PKB beta)): 1.72 µM; IC50 (AKT3 (PKB gamma)): 8.85 µM |
| 6.26 | 29.1 | 7.9 | Cc1ccc2[nH]c(=O)c(C(=O)/C=C/c3nc4ccccc4[nH]3)c(-c3ccccc3)c2c1 [compound 45, (E)-3-(3-(1H-benzo[d]imidazol-2-yl)acryloyl)-6-methyl-4-phenylquinolin-2(1H)-one] | IC50 (AKT3 (PKB gamma)): 5.53 µM |
| 17.2 | – | – | Cn1c(=O)c(C(=O)/C=C/c2nc3cc(F)ccc3[nH]2)c(-c2ccccc2)c2cc(Cl)ccc21 [compound 46, (E)-6-chloro-3-(3-(5-fluoro-1H-benzo[d]imidazol-2-yl)acryloyl)-1-methyl-4-phenylquinolin-2(1H)-one] | – |
| 15.9 | 13.1 | 16 | O=C(/C=C/c1nc2cc(F)c(F)cc2[nH]1)c1c(-c2ccc(F)cc2)c2cc(F)ccc2[nH]c1=O [compound 48, (E)-3-(3-(5,6-difluoro-1H-benzo[d]imidazol-2-yl)acryloyl)-6-fluoro-4-(4-fluorophenyl)quinolin-2(1H)-one] | – |
| 30.4 | 7.12 | 15.4 | O=C(/C=C/c1nc2cc(F)c(F)cc2[nH]1)c1c(-c2ccc(F)cc2)c2cc(Cl)ccc2[nH]c1=O [compound 49, (E)-6-chloro-3-(3-(5,6-difluoro-1H-benzo[d]imidazol-2-yl)acryloyl)-4-(4-fluorophenyl)quinolin-2(1H)-one] | – |
| > 50 | – | – | Cc1ccc(-c2c(C(=O)/C=C/c3nc4cc(F)c(F)cc4[nH]3)c(=O)[nH]c3ccc(Cl)cc23)cc1 [compound 50, (E)-6-chloro-3-(3-(5,6-difluoro-1H-benzo[d]imidazol-2-yl)acryloyl)-4-(p-tolyl)quinolin-2(1H)-one] | – |
| > 50 | – | – | O=C(/C=C/c1nc2cc(F)c(F)cc2[nH]1)c1c(-c2ccc(Cl)cc2)c2cc(Cl)ccc2[nH]c1=O [compound 51, (E)-6-chloro-4-(4-chlorophenyl)-3-(3-(5,6-difluoro-1H-benzo[d]imidazol-2-yl)acryloyl)quinolin-2(1H)-one] | – |
| > 50 | – | – | COc1ccc(-c2c(C(=O)/C=C/c3nc4cc(F)c(F)cc4[nH]3)c(=O)[nH]c3ccc(Cl)cc23)cc1 [compound 52, (E)-6-chloro-3-(3-(5,6-difluoro-1H-benzo[d]imidazol-2-yl)acryloyl)-4-(4-methoxyphenyl)quinolin-2(1H)-one] | – |
| > 50 | – | – | CCOc1ccc(-c2c(C(=O)/C=C/c3nc4cc(F)c(F)cc4[nH]3)c(=O)[nH]c3ccc(Cl)cc23)cc1 [compound 53, (E)-6-chloro-3-(3-(5,6-difluoro-1H-benzo[d]imidazol-2-yl)acryloyl)-4-(4-ethoxyphenyl)quinolin-2(1H)-one] | – |
| 44.5 | 7.2 | 16.4 | O=C(/C=C/c1nc2cc(F)c(F)cc2[nH]1)c1c(-c2ccc(F)c(F)c2)c2cc(F)ccc2[nH]c1=O [compound 54, (E)-3-(3-(5,6-difluoro-1H-benzo[d]imidazol-2-yl)acryloyl)-4-(3,4-difluorophenyl)-6-fluoroquinolin-2(1H)-one] | – |
| > 50 | 12.1 | 17.8 | O=C(/C=C/c1nc2cc(F)c(F)cc2[nH]1)c1c(-c2ccc(F)c(F)c2)c2cc(Cl)ccc2[nH]c1=O [compound 55, (E)-6-chloro-3-(3-(5,6-difluoro-1H-benzo[d]imidazol-2-yl)acryloyl)-4-(3,4-difluorophenyl)quinolin-2(1H)-one] | – |
| – | – | – | O=C(NCc1nc2ccccc2[nH]1)c1c(-c2ccccc2)c2cc(Cl)ccc2[nH]c1=O [compound 58, N-((1H-benzo[d]imidazol-2-yl)methyl)-6-chloro-2-oxo-4-phenyl-1,2-dihydroquinoline-3-carboxamide] | AKT1 in vitro inhibition (in words) (AKT1 (PKB alpha)): completely inactive; IKKα in vitro kinase inhibition (in words) (CHUK (IKK alpha)): completely inactive; IKKβ in vitro kinase inhibition (in words) (IKBKB (IKK beta)): completely inactive |
| – | – | – | O=C(CCc1nc2ccccc2[nH]1)c1c(-c2ccccc2)c2cc(Cl)ccc2[nH]c1=O [compound 59, 3-(3-(1H-benzo[d]imidazol-2-yl)propanoyl)-6-chloro-4-phenylquinolin-2(1H)-one] | AKT1 in vitro inhibition (in words) (AKT1 (PKB alpha)): completely inactive; IKKα in vitro kinase inhibition (in words) (CHUK (IKK alpha)): completely inactive; IKKβ in vitro kinase inhibition (in words) (IKBKB (IKK beta)): completely inactive |
